# Compounds with a hit are over-represented: about 2.9% of the library has one in this group of screens.
# TCR-CD3 inh – inhibitors of human TCR-CD3 interaction, primary screen, biochemical, fluorescence, TAMRA-labeled TCR probe; T-cell receptor (TCR); inhibition, % at 9.4 µM; hit rate 0.37% among 360,000; AID 651800, 2012; in the data active = inhibition above about 19%;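 also: recombinant mutant TCR 2C K166C tagged with TAMRA read by polarization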
# ABHD4 inh – ABHD4 inhibitors, primary screen, biochemical, fluorescence polarization, mouse | AID 720543, 2013 | inhibition, % at 8.92 µM | purified mABHD4, FP-Rh probe fluorescence polarization | (Lyso)-N-acylphosphatidylethanolamine lipase (Mus musculus), Q8VD66 | hit rate 0.54% among 370,000;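 active = inhibition exceeding the mean over every tested compound plus 3 SD, cut at about 30% in these data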
# Target sequence (Q8VD66 whole entry, looked up): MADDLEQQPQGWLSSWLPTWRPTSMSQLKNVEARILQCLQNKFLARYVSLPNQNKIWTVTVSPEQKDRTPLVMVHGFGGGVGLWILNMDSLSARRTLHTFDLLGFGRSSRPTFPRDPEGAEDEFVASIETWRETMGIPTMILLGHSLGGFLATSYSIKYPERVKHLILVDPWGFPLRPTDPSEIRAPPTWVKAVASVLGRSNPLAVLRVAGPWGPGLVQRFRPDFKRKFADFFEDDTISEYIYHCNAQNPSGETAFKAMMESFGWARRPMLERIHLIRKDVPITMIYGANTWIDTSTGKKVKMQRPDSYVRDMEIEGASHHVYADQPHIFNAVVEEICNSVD
#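 System: mouse ABHD4 enzyme, wild type / Medium: HEPES pH 7.0, NaCl, Pluronic buffer / Reagent: FP-Rh activity-based fluorescent probe / Control set: S159A mutant high control, sample median low control / Detection: fluorescence polarization with parallel and perpendicular emission, 525/598 nm / Schedule: 45 min + 60 min at 25 °C / Compound dosing: 8.92 µM, single dose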
# HTRA1 inh – HTRA1 serine protease inhibitors, primary screen, biochemical, fluorescence polarization, HTS. inhibition, % at 5.96 µM. recombinant HTRA1, FP-rhodamine activity-based probe. hit rate 0.5% among 340,000; in the data active = inhibition above about 36%
# ATG4B inh – ATG4B protease inhibitors, primary screen, biochemical, fluorescence, uHTS. ATG4B cleavage of LC3-PLA2, NBD-HPC fluorescence, 1 h. Cysteine protease ATG4B (Homo sapiens), Q9Y4P1. hit rate 0.51% among 340,000. inhibition, % at 8.33 µM; in the data active = inhibition above about 40%
# PRMT1 FP inh – PRMT1 methyltransferase inhibitors, primary screen, biochemical, fluorescence polarization. Protein arginine N-methyltransferase 1 (Homo sapiens), Q99873. recombinant PRMT1, activity-based probe fluorescence polarization. inhibition, % at 2.79 µM. hit rate 1.3% among 370,000;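 active = inhibition above about 21% made by adding two undisclosed values, limit read from the data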
# SIAE inh – human SIAE inhibitors, primary screen, biochemical, fluorescence polarization, FP-Rh probe, 1536-well HTS | inhibition, % at 9.66 µM | Sialate O-acetylesterase (Homo sapiens), Q9HAT2 | AID 1053197, 2014 | SIAE FP-Rh probe binding | hit rate 0.69% among 370,000;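 active = inhibition above a cutoff: mean of compounds within the control limits plus 3 SD of those, cut at about 17% in these data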
# ATG4B confirm – ATG4B protease inhibitors, retest, confirmation, biochemical, fluorescence, single concentration; shares compounds with ATG4B inh; ATG4B protease fluorescent substrate cleavage assay; inhibition, % at 8.33 µM; hit rate 92% among 320; in the data active = inhibition above about 39%
# PLA2 counter – PLA2 enzyme inhibition, counter-screen for ATG4B inhibitor project, biochemical, single concentration, uHTS hits; inhibition, % at 8.33 µM; hit rate 66% among 1,600; shares compounds with ATG4B inh; purified PLA2, NBD-C6-HPC fluorescence, 45 min; in the data active = inhibition above about 50%
# Target sequence (P04054 whole entry, looked up): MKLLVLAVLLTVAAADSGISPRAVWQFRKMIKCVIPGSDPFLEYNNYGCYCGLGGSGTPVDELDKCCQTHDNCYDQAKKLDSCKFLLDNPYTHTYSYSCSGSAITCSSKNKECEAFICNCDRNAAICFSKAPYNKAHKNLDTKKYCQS
# A number is an active result; . = inactive; / = no result shown.
SMILES,TCR-CD3 inh,ABHD4 inh,HTRA1 inh,ATG4B inh,PRMT1 FP inh,SIAE inh,PLA2 counter,others
COc1ccccc1CNC(=O)Nc1cccs1,.,.,.,.,.,.,/,
O=Nc1ccc(Cl)cn1,.,.,/,/,.,.,/,
NC(=O)/C(=C\c1ccccc1)NC(=O)/C=C/c1ccccc1,.,.,.,46,.,.,.,ATG4B confirm=76
COc1ccc(OC)c(-c2cc(C(=O)N3CCc4ccccc4C3)no2)c1,.,.,.,49,.,.,56,
NS(=O)(=O)c1ccc(CCN2C(=O)CCC2=O)cc1,.,.,.,.,.,.,/,
COc1ccc(NC(=S)N2CCN(C)CC2)cc1,.,.,/,.,.,.,/,
COCCn1c(C)cc(C(=O)CSc2nc(C)nc3sc4c(c23)CCC4)c1C,.,.,.,57,.,.,.,
O=C(COc1ccc(F)cc1Cl)Nc1nnc(-c2ccc(F)c(F)c2)o1,/,.,/,/,.,.,/,
N#C/C(=N\Nc1cccc([N+](=O)[O-])c1)C(=O)c1ccc(Br)cc1,.,.,.,57,.,.,80,
CCCCNS(=O)(=O)/C=C/c1ccc(OC)cc1CNC(=O)OC(C)(C)C,/,.,/,/,.,.,/,
O=C(CSC1=NC(=O)C(Cc2ccccc2)C(=O)N1)NC1CCCCC1 (centres undefined),.,.,.,.,.,.,/,
Cc1ccc(-c2cc(-c3ccccc3[N+](=O)[O-])[nH]n2)c(O)c1,.,.,.,61,.,.,75,
COc1ccc(/C=C2/CN(Cc3ccc(OC)cc3OC)C3=N[C@H](c4ccccc4)CC(=O)N32)cc1,/,.,/,/,.,.,/,
Cc1c(C(=O)Nc2ccc(-c3nnc4n3CCCCC4)cc2)oc2c1ccc1ccccc12,.,.,.,45,.,.,60,
Cc1cccc(-c2nnc(SCC(=O)Nc3cccc4ccccc34)n2Cc2ccco2)c1,/,.,/,/,.,.,/,
COc1ccc(N/C(=C2\CCCC2=O)C2CCCCC2)cc1,.,.,.,56,.,.,60,
Cn1cccc1C(=O)NC(=O)COC(=O)CC12CC3CC(CC(C3)C1)C2,.,.,.,62,.,.,54,
CC(C)CN1C(=O)C[C@@]2(C(=O)N(C)c3ccc(NC(=O)C(C)(C)C)cc32)C1c1ccccc1 (some centres undefined),/,.,/,/,.,.,/,
O=C(Nc1ccc(N2CCCCCC2)cc1)c1ccccc1Cl,.,.,.,51,.,.,.,
O=C(NCCc1ccc(Cl)cc1Cl)c1ccc2nc[nH]c2c1,.,.,.,43,.,.,51,
CCOC(=O)CSc1nc2ccccc2c(=O)n1CC1CCCC1,.,.,.,71,.,.,71,
O=C(Cn1nnc(-c2ccc(S(=O)(=O)N3CCCC3)cc2)n1)Nc1ccccc1-n1cccc1,.,.,.,54,.,.,62,
CCN(CC)C(=O)CSc1nnc(-c2ccc(C(C)(C)C)cc2)n1-c1ccc(Cl)cc1,/,.,/,/,.,.,/,
CCCC[C@H]1C2CC(OC(=O)Nc3cccc(F)c3)C(C2)[C@H]2CCCCN21 (some centres undefined),/,.,/,/,.,.,/,
COc1ccc(N2C(=O)c3ccccc3NC23CCC(C)CC3)cc1 (centres undefined),.,.,.,45,.,.,.,ATG4B confirm=61
SMILES,TCR-CD3 inh,ABHD4 inh,HTRA1 inh,ATG4B inh,PRMT1 FP inh,SIAE inh,PLA2 counter,others
CCOc1ccc(C(NC(=O)/C=C/c2ccco2)c2ccc(OC)c(OC)c2)cc1 (centres undefined),.,.,.,.,.,.,/,
Cc1ccc(NC(=O)COC(=O)CCn2c(C)csc2=O)c([N+](=O)[O-])c1,.,.,.,.,.,.,/,
NC(=O)c1ccc(C(F)(F)F)n(Cc2c(Cl)cccc2Cl)c1=O,.,.,.,47,.,.,.,
C=CCNC(=O)CN(C(=O)Cc1ccc(Cl)nc1)c1cccc(Br)c1,/,.,/,/,.,.,/,
COc1ccc(/C=C/C(=O)Nc2ccc(C(N)=O)cc2)cc1OC,.,.,/,.,.,.,/,
NC(=O)c1ccc(-n2nnnc2Oc2ccccc2)cc1,.,.,.,54,.,.,.,
N#Cc1ccc(S(=O)(=O)N2CCCc3nc(-c4ccc(Br)cc4)ccc32)cc1,.,.,/,/,.,.,/,
Cc1ccc(S(=O)(=O)Oc2ccc(C(c3c(C)[nH][nH]c3=O)c3c(C)[nH][nH]c3=O)cc2)cc1,/,/,.,70,/,/,68,
O=C(OCc1cc(Cl)ccc1OC(F)F)c1cncc(Br)c1,.,.,.,52,.,.,54,
Cc1ccc(NC(=S)NNC(=O)CSc2nc3ccccc3c(=O)n2-c2ccc(C)cc2)cc1,.,.,.,88,.,.,93,
CN1C2=NC(c3ccc4ccccc4c3)CC(=O)N2/C(=C\c2ccccc2)C1c1ccccc1C(F)(F)F (centres undefined),/,.,/,/,.,.,/,
COc1ccc([C@H]2OC(=O)C[C@H]2C(=O)N2CCN(C(=O)C3CCCO3)CC2)cc1OC (some centres undefined),/,.,/,/,.,.,/,
Cc1cccc(/C=C/c2onc(C)c2S(=O)(=O)N2CCC(C(=O)N3CCCCCC3)CC2)c1,.,.,.,40,.,.,52,
O=C(O)c1ccc(N=NNc2cccc([N+](=O)[O-])c2)cc1,.,.,.,.,.,.,/,
CCC(NC(=O)CCCN1C(=O)COc2ccc(C)cc21)c1ccccc1 (centres undefined),/,.,/,/,.,.,/,
Cc1noc(/C=C/c2ccco2)c1S(=O)(=O)N1CCC(C(=O)N2c3ccccc3CC2C)CC1 (centres undefined),.,.,.,48,.,.,76,
COc1ccccc1C(=O)Oc1ccc(C(C)(C)C)cc1,.,.,.,42,.,.,50,
O=[N+]([O-])c1ccc(O)c(C=Nc2ccc3nc(-c4ccccc4)[nH]c3c2)c1,.,.,.,42,.,.,.,
COc1ccc(C(=O)CSc2ccc(-c3ccccc3)nn2)cc1,.,.,.,.,.,.,/,
Cc1cc(NCc2ccc(F)cc2)nc2cc(Cl)ccc12,.,.,.,51,.,.,74,

# High-throughput results: PubChem BioAssay, several laboratories
